According to ChEMBL document CHEMBL1127435 (J Med Chem, 1994):
Where “and” joins values, the source holds several entries; their conditions need not be identical. Identical values can stand only once.

Assays:
[1] = target: T1, 5-hydroxytryptamine receptor 2A (Rattus norvegicus, UniProt P14842); assay: Affinity was evaluated by inhibition of [125I]LSD binding to NIH 3T3 cells transfected with cloned rat 5-hydroxytryptamine 2A receptor; type: cell-based, NIH3T3
How it was run: (§1)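 Membranes from confluent GF-6 and P0 cell monolayers, homogenized in ice-cold 0.32 M sucrose, spun at 44 000g, stored at -80°C in 50 mM Tris-HCl pH 7.6. Triplicate tubes held 5 nM [125I]LSD (stock), test compound at 10^-9 to 10^-5 M final and 1–5 μg protein. Nonspecific binding was defined with 10 μM mesulergine.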

[2] = target: T2, 5-hydroxytryptamine receptor 2C (Rattus norvegicus, UniProt P08909); assay: Affinity was evaluated by inhibition of [125I]LSD binding to NIH 3T3 cells transfected with cloned rat 5-hydroxytryptamine 2C receptor; type: cell-based, NIH3T3; how it was run: as §1
T2 sequence (P08909 whole entry): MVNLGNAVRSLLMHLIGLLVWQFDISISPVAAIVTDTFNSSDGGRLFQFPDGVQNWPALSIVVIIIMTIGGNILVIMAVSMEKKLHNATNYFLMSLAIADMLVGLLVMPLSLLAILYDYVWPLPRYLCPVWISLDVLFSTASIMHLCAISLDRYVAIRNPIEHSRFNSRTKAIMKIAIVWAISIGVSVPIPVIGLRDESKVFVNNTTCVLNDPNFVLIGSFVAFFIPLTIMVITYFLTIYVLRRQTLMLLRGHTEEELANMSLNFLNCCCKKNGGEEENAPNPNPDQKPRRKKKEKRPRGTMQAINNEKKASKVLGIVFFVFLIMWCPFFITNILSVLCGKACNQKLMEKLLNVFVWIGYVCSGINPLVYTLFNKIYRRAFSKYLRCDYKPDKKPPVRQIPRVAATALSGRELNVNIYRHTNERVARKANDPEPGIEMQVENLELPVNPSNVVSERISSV

D(1A) dopamine receptor = D(1A) dopamine receptor (Rattus norvegicus, UniProt P18901); assay: Affinity was evaluated as inhibition constant for dopamine receptor D1 using [3H]-SCH- 23390 as radioligand
Sequence of D(1A) dopamine receptor (P18901 whole entry): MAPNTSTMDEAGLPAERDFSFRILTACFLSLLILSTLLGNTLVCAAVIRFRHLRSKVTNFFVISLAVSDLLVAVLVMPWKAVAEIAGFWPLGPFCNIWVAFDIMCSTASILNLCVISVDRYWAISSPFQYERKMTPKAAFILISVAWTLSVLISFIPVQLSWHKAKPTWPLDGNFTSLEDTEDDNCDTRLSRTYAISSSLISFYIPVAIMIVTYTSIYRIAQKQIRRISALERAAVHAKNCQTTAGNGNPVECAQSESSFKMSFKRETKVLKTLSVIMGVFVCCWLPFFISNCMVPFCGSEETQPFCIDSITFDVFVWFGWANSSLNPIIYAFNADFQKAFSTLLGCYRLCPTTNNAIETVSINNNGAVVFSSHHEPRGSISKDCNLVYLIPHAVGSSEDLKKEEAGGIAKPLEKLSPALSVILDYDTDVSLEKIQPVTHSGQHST

D(4) dopamine receptor [3] = target: T3, D(4) dopamine receptor (Homo sapiens, UniProt P21917); assay: Affinity was evaluated by inhibition of [3H]-spiperone binding to COS cells transfected with human dopamine D-4 receptor; type: cell-based
T3 sequence (P21917 whole entry): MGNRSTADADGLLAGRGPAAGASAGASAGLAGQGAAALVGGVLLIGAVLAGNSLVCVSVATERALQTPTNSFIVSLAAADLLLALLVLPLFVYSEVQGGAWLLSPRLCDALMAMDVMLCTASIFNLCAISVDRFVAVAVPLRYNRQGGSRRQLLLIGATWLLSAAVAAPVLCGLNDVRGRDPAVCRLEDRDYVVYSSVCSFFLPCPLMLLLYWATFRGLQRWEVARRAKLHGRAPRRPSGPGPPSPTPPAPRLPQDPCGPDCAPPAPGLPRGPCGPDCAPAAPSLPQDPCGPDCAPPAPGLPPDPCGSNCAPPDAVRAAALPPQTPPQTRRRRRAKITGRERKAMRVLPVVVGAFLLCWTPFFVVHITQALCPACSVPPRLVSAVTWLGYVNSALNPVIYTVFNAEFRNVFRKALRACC
How it was run: (§2)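 Membranes from COS-7 cells transfected with human D-4 or D-2(long) receptor; [3H]spiperone binding inhibited in presence of sodium chloride. Ki averaged from two experiments.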

[4] = target: T4, Serotonin 3 (5-HT3) receptor (Rattus norvegicus, UniProt P35563+Q9JJ16); assay: Affinity was evaluated by inhibition of [3H]GR-65630 binding to NG108-15 cell transfected with cloned rat 5-hydroxytryptamine 3 receptor; type: cell-based
T4 sequence (P35563 whole entry): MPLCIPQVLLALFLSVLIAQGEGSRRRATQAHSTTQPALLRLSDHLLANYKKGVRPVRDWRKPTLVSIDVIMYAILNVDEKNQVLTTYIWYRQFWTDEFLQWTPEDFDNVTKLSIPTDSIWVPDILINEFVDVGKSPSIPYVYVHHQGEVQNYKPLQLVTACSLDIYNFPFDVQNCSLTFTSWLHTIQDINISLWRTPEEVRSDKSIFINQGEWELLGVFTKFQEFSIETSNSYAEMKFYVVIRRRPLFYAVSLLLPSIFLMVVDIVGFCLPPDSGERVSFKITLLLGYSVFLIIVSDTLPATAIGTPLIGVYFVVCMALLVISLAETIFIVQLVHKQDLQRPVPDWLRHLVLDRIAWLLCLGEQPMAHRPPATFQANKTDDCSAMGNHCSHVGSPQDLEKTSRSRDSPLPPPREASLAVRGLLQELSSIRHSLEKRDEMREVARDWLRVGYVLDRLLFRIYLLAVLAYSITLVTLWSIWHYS
T4 sequence (Q9JJ16 whole entry): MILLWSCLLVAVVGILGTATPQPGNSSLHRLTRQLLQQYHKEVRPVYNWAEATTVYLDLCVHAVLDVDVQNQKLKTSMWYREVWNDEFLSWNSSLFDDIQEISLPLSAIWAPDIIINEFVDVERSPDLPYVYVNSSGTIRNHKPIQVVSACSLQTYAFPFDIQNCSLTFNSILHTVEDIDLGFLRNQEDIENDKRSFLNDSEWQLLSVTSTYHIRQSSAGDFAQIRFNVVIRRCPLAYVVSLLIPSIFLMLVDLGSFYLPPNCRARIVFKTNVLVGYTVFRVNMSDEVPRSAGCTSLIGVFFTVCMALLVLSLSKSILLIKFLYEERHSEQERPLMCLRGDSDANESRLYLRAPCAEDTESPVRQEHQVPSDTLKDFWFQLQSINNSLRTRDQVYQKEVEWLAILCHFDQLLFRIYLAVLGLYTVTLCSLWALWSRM

D(2) dopamine receptor [5] = target: T5, D(2) dopamine receptor (Homo sapiens, UniProt P14416); assay: Affinity was evaluated by inhibition of [3H]spiperone binding to COS cells transfected with human dopamine D-2(long) receptor; type: cell-based; how it was run: as §2
T5 sequence (P14416 whole entry): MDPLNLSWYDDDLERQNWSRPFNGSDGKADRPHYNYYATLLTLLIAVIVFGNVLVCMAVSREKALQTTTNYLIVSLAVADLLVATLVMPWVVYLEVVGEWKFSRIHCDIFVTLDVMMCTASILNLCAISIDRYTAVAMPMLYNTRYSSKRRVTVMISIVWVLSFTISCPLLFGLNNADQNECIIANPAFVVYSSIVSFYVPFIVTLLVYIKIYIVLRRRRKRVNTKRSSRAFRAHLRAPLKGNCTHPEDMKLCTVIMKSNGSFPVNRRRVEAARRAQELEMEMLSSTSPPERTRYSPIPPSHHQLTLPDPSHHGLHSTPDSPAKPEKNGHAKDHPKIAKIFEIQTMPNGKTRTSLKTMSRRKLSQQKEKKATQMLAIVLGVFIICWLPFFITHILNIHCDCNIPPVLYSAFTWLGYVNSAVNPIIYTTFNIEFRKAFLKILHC

[6] = Ratio between Ki values of D2 and S-2A receptors
[7] = Ratio between Ki values of D2 and S-3 receptors
[8] = target: T4, Serotonin 3 (5-HT3) receptor; assay: Affinity was evaluated as inhibition constant for serotonin 5-hydroxytryptamine 3 receptor; type: protein-complex assay
D(4) dopamine receptor [9] = target: T3, D(4) dopamine receptor; assay: Affinity was evaluated as inhibition constant for dopamine D-4 receptor
[10] = target: T1, 5-hydroxytryptamine receptor 2A; assay: Affinity was evaluated as inhibition constant for serotonin 5-hydroxytryptamine 2A receptor
[11] = target: T2, 5-hydroxytryptamine receptor 2C; assay: Affinity was evaluated as inhibition constant for serotonin 5-hydroxytryptamine 2C receptor
D(2) dopamine receptor [12] = target: T5, D(2) dopamine receptor; assay: Affinity was evaluated as inhibition constant for dopamine D-2 receptor

T1 sequence (P14842 whole entry): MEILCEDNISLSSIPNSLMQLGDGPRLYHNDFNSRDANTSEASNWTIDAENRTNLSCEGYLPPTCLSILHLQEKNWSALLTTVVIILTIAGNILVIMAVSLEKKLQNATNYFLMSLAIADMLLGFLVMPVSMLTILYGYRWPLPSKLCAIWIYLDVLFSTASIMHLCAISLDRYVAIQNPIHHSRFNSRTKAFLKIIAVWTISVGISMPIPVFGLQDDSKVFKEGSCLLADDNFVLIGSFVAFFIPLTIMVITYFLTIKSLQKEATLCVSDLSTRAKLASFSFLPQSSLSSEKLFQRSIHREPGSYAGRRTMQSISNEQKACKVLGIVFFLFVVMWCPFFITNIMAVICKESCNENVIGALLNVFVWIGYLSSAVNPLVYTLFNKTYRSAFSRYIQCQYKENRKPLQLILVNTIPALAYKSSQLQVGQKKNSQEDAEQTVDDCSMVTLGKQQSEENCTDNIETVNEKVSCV

Compound	Ki [1] [nM]	Ki [2] [nM]	Ki (D(1A) dopamine receptor) [nM]	Ki (D(4) dopamine receptor [3]) [nM]	Ki [4] [nM]	Ki (D(2) dopamine receptor [5]) [nM]	Ratio [6]	Ratio [7]	Ki [8] [nM]	Ki (D(4) dopamine receptor [9]) [nM]	Ki [10]	Ki [11]	Ki (D(2) dopamine receptor [12])
CN1CCN(C2=Nc3ccccc3Nc3ccc(Cl)cc32)CC1 [ISOCLOZAPINE]			14						22	16			
CN1CCN(C2=Nc3cc(Cl)ccc3N(C)c3ccccc32)CC1							7.9	28	40	120	140 nM	74 nM	1100 nM
CN1CCN(C2=Nc3ccccc3Oc3ccc(Cl)cc32)CC1 [LOXAPINE]				4.9									
CC1CCN(C2=Cc3cc(Cl)ccc3Cc3ccccc32)CC1							< 1	< 1	> 1000	1000	> 1000 nM	> 1000 nM	1400 nM
CC1c2ccccc2C=C(C2=CCN(C)CC2)c2ccccc21 (racemic)							9.4			320	72 nM	89 nM	680 nM
C[C@H]1c2ccccc2C=C(C2=CCN(C)CC2)c2ccccc21							3.7			400	200 nM	250 nM	730 nM
C=C1c2ccccc2C=C(C2=CCN(C)CC2)c2ccccc21							8.3			330	30 nM	35 nM	250 nM
C[C@@H]1c2ccccc2C=C(C2=CCN(C)CC2)c2ccccc21							8.6			190	74 nM	70 nM	640 nM
CC(C)=C1c2ccccc2C=C(C2=CCN(C)CC2)c2ccccc21											2200 nM and 830 nM and 1200 nM	3300 nM and 830 nM and 1500 nM	520 nM and 790 nM and 570 nM
CN1CCC(C2=Cc3cc(Cl)ccc3Cc3ccccc32)CC1							200	14	41	2700	3 nM	3 nM	560 nM
CN1CCN(C2=Cc3ccccc3Oc3ccccc32)CC1	4	6		2	41	21	5	0.51					
CN1CCN(C2=Nc3ccccc3Nc3ccccc32)CC1			200							420		84 nM	2500 nM

The remaining lines, values ahead:

Ki [1] [nM]	Ki [2] [nM]	Ki (D(1A) dopamine receptor) [nM]	Ki (D(4) dopamine receptor [3]) [nM]	Ki [4] [nM]	Ki (D(2) dopamine receptor [5]) [nM]	Ratio [6]	Ratio [7]	Ki [8] [nM]	Ki (D(4) dopamine receptor [9]) [nM]	Ki [10]	Ki [11]	Ki (D(2) dopamine receptor [12])	Compound
47	36	16	12										CC1c2ccccc2C=C(N2CCN(C)CC2)c2ccccc21 (stereo not given)
98	110	68	300	35	730	7.4	21						C/C=C1/c2ccccc2C=C(N2CCN(C)CC2)c2ccccc21
3	6		0.9	57	8.7	3	0.15						CN1CCN(C2=Cc3cc(Cl)ccc3Oc3ccccc32)CC1
250	390	120	2700	81	290	1.2	3.6						CC(C)=C1c2ccccc2C=C(N2CCN(C)CC2)c2ccccc21
3	3		0.54	84	2.5	0.8	0.03						CN1CCN(C2=Cc3ccccc3Oc3ccc(Cl)cc32)CC1
11	19		23	39									CN1CCN(C2=Nc3cc(Cl)ccc3Oc3ccccc32)CC1 [ISOLOXAPINE]
230	370	98	930	100	690	3	6.9						CC(C)=C1c2ccc(Cl)cc2C=C(N2CCN(C)CC2)c2ccccc21
3	7		2900	120									CN1CCN(C2=Cc3cc(Cl)ccc3Cc3ccccc32)CC1
2	6			49									CN1CCN(C2=Cc3ccccc3Cc3ccc(Cl)cc32)CC1
11	18	4.7	47	31	57	5.2	1.8						C=C1c2ccccc2C=C(N2CCN(C)CC2)c2ccccc21
